# Experiments:
# [1] = 1-Octanol-PBS buffer partition coefficient, log P of the compound at 0.37 MBq after 2 mins by gamma counting analysis; format: physicochemical
# [2] = test system: Brain; experiment: Ratio of drug level in ddY mouse brain at 13.2 to 20.6 kBq, iv measured at 2 mins to drug level in ddY mouse brain at 13.2 to 20.6 kBq, iv measured at 60 mins; format: ADME, organism-based; conditions: in vivo
# Procedure, shortened: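 Tail-vein injection of the 125I tracer (13.2–20.6 kBq, saline with ethanol) into male 5-week-old ddY mice. The ratio is brain uptake (%ID/g) at 2 min divided by brain uptake at 60 min, from groups of 5 animals.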
# [3] = test system: Intestine; experiment: Biodistribution in ddY mouse intestine at 13.2 to 20.6 kBq, iv measured at 60 mins by gamma counting analysis; format: ADME, organism-based; conditions: in vivo, 1 h
# Procedure, shortened: (§1)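 Male ddY mice, 5 weeks old, received the 125I-labelled tracer (13.2–20.6 kBq) intravenously in the tail vein, in 100 µL saline containing ethanol. Animals were sacrificed at 2, 10, 30 and 60 min. Tissue radioactivity is expressed as %ID/g, mean (SD) of 5 animals.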
# [4] = test system: Spleen; experiment: Biodistribution in ddY mouse spleen at 13.2 to 20.6 kBq, iv measured at 60 mins by gamma counting analysis; format: ADME, organism-based; conditions: in vivo, 1 h; procedure, shortened: as §1
# [5] = test system: Pancreas; experiment: Biodistribution in ddY mouse pancreas at 13.2 to 20.6 kBq, iv measured at 60 mins by gamma counting analysis; format: ADME, organism-based; conditions: in vivo, 1 h; procedure, shortened: as §1
# [6] = test system: Heart; experiment: Biodistribution in ddY mouse heart at 13.2 to 20.6 kBq, iv measured at 60 mins by gamma counting analysis; format: ADME, organism-based; conditions: in vivo, 1 h; procedure, shortened: as §1
# [7] = test system: Lung; experiment: Biodistribution in ddY mouse lung at 13.2 to 20.6 kBq, iv measured at 60 mins by gamma counting analysis; format: ADME, organism-based; conditions: in vivo, 1 h; procedure, shortened: as §1
# [8] = test system: Stomach; experiment: Biodistribution in ddY mouse stomach at 13.2 to 20.6 kBq, iv measured per organ at 60 mins by gamma counting analysis; format: ADME, organism-based; conditions: in vivo, 1 h
# Procedure, shortened: (§2)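 Male ddY mice, 5 weeks old, were injected in the tail vein with the 125I tracer (13.2–20.6 kBq) in 100 µL saline containing ethanol. Sacrifice at 2, 10, 30 and 60 min. Stomach radioactivity is expressed as %ID per whole organ, mean (SD) of 5 animals.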
# [9] = test system: Brain; experiment: Biodistribution in ddY mouse brain at 13.2 to 20.6 kBq, iv measured at 60 mins by gamma counting analysis; format: ADME, organism-based; conditions: in vivo, 1 h; procedure, shortened: as §1
# [10] = test system: Blood; experiment: Biodistribution in ddY mouse blood at 13.2 to 20.6 kBq, iv measured at 60 mins by gamma counting analysis; format: ADME, organism-based; conditions: in vivo, 1 h; procedure, shortened: as §1
# [11] = test system: Liver; experiment: Biodistribution in ddY mouse liver at 13.2 to 20.6 kBq, iv measured at 10 mins by gamma counting analysis; format: ADME, organism-based; conditions: in vivo; procedure, shortened: as §1
# [12] = test system: Kidney; experiment: Biodistribution in ddY mouse kidney at 13.2 to 20.6 kBq, iv measured at 10 mins by gamma counting analysis; format: ADME, organism-based; conditions: in vivo; procedure, shortened: as §1
# [13] = test system: Intestine; experiment: Biodistribution in ddY mouse intestine at 13.2 to 20.6 kBq, iv measured at 10 mins by gamma counting analysis; format: ADME, organism-based; conditions: in vivo; procedure, shortened: as §1
# [14] = test system: Spleen; experiment: Biodistribution in ddY mouse spleen at 13.2 to 20.6 kBq, iv measured at 10 mins by gamma counting analysis; format: ADME, organism-based; conditions: in vivo; procedure, shortened: as §1
# [15] = test system: Pancreas; experiment: Biodistribution in ddY mouse pancreas at 13.2 to 20.6 kBq, iv measured at 10 mins by gamma counting analysis; format: ADME, organism-based; conditions: in vivo; procedure, shortened: as §1
# [16] = test system: Heart; experiment: Biodistribution in ddY mouse heart at 13.2 to 20.6 kBq, iv measured at 10 mins by gamma counting analysis; format: ADME, organism-based; conditions: in vivo; procedure, shortened: as §1
# [17] = test system: Lung; experiment: Biodistribution in ddY mouse lung at 13.2 to 20.6 kBq, iv measured at 10 mins by gamma counting analysis; format: ADME, organism-based; conditions: in vivo; procedure, shortened: as §1
# [18] = test system: Stomach; experiment: Biodistribution in ddY mouse stomach at 13.2 to 20.6 kBq, iv measured per organ at 10 mins by gamma counting analysis; format: ADME, organism-based; conditions: in vivo; procedure, shortened: as §2
# [19] = test system: Brain; experiment: Biodistribution in ddY mouse brain at 13.2 to 20.6 kBq, iv measured at 10 mins by gamma counting analysis; format: ADME, organism-based; conditions: in vivo; procedure, shortened: as §1
# [20] = test system: Blood; experiment: Biodistribution in ddY mouse blood at 13.2 to 20.6 kBq, iv measured at 10 mins by gamma counting analysis; format: ADME, organism-based; conditions: in vivo; procedure, shortened: as §1
# [21] = test system: Liver; experiment: Biodistribution in ddY mouse liver at 13.2 to 20.6 kBq, iv measured at 30 mins by gamma counting analysis; format: ADME, organism-based; conditions: in vivo, 0.5 h; procedure, shortened: as §1
# [22] = test system: Kidney; experiment: Biodistribution in ddY mouse kidney at 13.2 to 20.6 kBq, iv measured at 30 mins by gamma counting analysis; format: ADME, organism-based; conditions: in vivo, 0.5 h; procedure, shortened: as §1
# [23] = test system: Intestine; experiment: Biodistribution in ddY mouse intestine at 13.2 to 20.6 kBq, iv measured at 30 mins by gamma counting analysis; format: ADME, organism-based; conditions: in vivo, 0.5 h; procedure, shortened: as §1
# [24] = test system: Spleen; experiment: Biodistribution in ddY mouse spleen at 13.2 to 20.6 kBq, iv measured at 30 mins by gamma counting analysis; format: ADME, organism-based; conditions: in vivo, 0.5 h; procedure, shortened: as §1
# [25] = test system: Pancreas; experiment: Biodistribution in ddY mouse pancreas at 13.2 to 20.6 kBq, iv measured at 30 mins by gamma counting analysis; format: ADME, organism-based; conditions: in vivo, 0.5 h; procedure, shortened: as §1
# [26] = test system: Heart; experiment: Biodistribution in ddY mouse heart at 13.2 to 20.6 kBq, iv measured at 30 mins by gamma counting analysis; format: ADME, organism-based; conditions: in vivo, 0.5 h; procedure, shortened: as §1
# [27] = test system: Lung; experiment: Biodistribution in ddY mouse lung at 13.2 to 20.6 kBq, iv measured at 30 mins by gamma counting analysis; format: ADME, organism-based; conditions: in vivo, 0.5 h; procedure, shortened: as §1
# [28] = test system: Stomach; experiment: Biodistribution in ddY mouse stomach at 13.2 to 20.6 kBq, iv measured per organ at 30 mins by gamma counting analysis; format: ADME, organism-based; conditions: in vivo, 0.5 h; procedure, shortened: as §2
# [29] = test system: Brain; experiment: Biodistribution in ddY mouse brain at 13.2 to 20.6 kBq, iv measured at 30 mins by gamma counting analysis; format: ADME, organism-based; conditions: in vivo, 0.5 h; procedure, shortened: as §1
# [30] = test system: Blood; experiment: Biodistribution in ddY mouse blood at 13.2 to 20.6 kBq, iv measured at 30 mins by gamma counting analysis; format: ADME, organism-based; conditions: in vivo, 0.5 h; procedure, shortened: as §1
# [31] = test system: Liver; experiment: Biodistribution in ddY mouse liver at 13.2 to 20.6 kBq, iv measured at 60 mins by gamma counting analysis; format: ADME, organism-based; conditions: in vivo, 1 h; procedure, shortened: as §1
# [32] = test system: Kidney; experiment: Biodistribution in ddY mouse kidney at 13.2 to 20.6 kBq, iv measured at 60 mins by gamma counting analysis; format: ADME, organism-based; conditions: in vivo, 1 h; procedure, shortened: as §1
# [33] = test system: Brain; experiment: Biodistribution in ddY mouse brain at 13.2 to 20.6 kBq, iv measured at 2 mins by gamma counting analysis; format: ADME, organism-based; conditions: in vivo; procedure, shortened: as §1
# [34] = test system: Stomach; experiment: Biodistribution in ddY mouse stomach at 13.2 to 20.6 kBq, iv measured per organ at 2 mins by gamma counting analysis; format: ADME, organism-based; conditions: in vivo; procedure, shortened: as §2
# [35] = test system: Heart; experiment: Biodistribution in ddY mouse heart at 13.2 to 20.6 kBq, iv measured at 2 mins by gamma counting analysis; format: ADME, organism-based; conditions: in vivo; procedure, shortened: as §1
# [36] = test system: Lung; experiment: Biodistribution in ddY mouse lung at 13.2 to 20.6 kBq, iv measured at 2 mins by gamma counting analysis; format: ADME, organism-based; conditions: in vivo; procedure, shortened: as §1
# [37] = test system: Pancreas; experiment: Biodistribution in ddY mouse pancreas at 13.2 to 20.6 kBq, iv measured at 2 mins by gamma counting analysis; format: ADME, organism-based; conditions: in vivo; procedure, shortened: as §1
# [38] = test system: Spleen; experiment: Biodistribution in ddY mouse spleen at 13.2 to 20.6 kBq, iv measured at 2 mins by gamma counting analysis; format: ADME, organism-based; conditions: in vivo; procedure, shortened: as §1
# [39] = test system: Intestine; experiment: Biodistribution in ddY mouse intestine at 13.2 to 20.6 kBq, iv measured at 2 mins by gamma counting analysis; format: ADME, organism-based; conditions: in vivo; procedure, shortened: as §1
# [40] = test system: Kidney; experiment: Biodistribution in ddY mouse kidney at 13.2 to 20.6 kBq, iv measured at 2 mins by gamma counting analysis; format: ADME, organism-based; conditions: in vivo; procedure, shortened: as §1
# [41] = test system: Blood; experiment: Biodistribution in ddY mouse blood at 13.2 to 20.6 kBq, iv measured at 2 mins by gamma counting analysis; format: ADME, organism-based; conditions: in vivo; procedure, shortened: as §1
# [42] = test system: Liver; experiment: Biodistribution in ddY mouse liver at 13.2 to 20.6 kBq, iv measured at 2 mins by gamma counting analysis; format: ADME, organism-based; conditions: in vivo; procedure, shortened: as §1
compound,measurement,setting,value
CN(C)c1ccc(/N=N/c2nc3ccc([125I])cc3s2)cc1,logP at 2 min,[1],3.84
same,Ratio,[2],0.33
CNc1ccc(/C=C/c2nc3ccc([125I])cc3[nH]2)cc1,Drug uptake,[3],30 % ID/g
same,Drug uptake,[4],1.74 % ID/g
same,Drug uptake,[5],0.51 % ID/g
same,Drug uptake,[6],0.74 % ID/g
same,Drug uptake,[7],1.32 % ID/g
same,Drug uptake,[8],2.97 %ID
same,Drug uptake,[9],0.14 % ID/g
same,Drug uptake,[10],1.37 % ID/g
same,Drug uptake,[11],23.2 % ID/g
same,Drug uptake,[12],5.85 % ID/g
same,Drug uptake,[13],11.5 % ID/g
same,Drug uptake,[14],4.9 % ID/g
same,Drug uptake,[15],2.58 % ID/g
same,Drug uptake,[16],2.8 % ID/g
same,Drug uptake,[17],3.55 % ID/g
same,Drug uptake,[18],4.88 %ID
same,Drug uptake,[19],1.42 % ID/g
same,Drug uptake,[20],2.76 % ID/g
same,Drug uptake,[21],16 % ID/g
same,Drug uptake,[22],3.07 % ID/g
same,Drug uptake,[23],28.4 % ID/g
same,Drug uptake,[24],3.13 % ID/g
same,Drug uptake,[25],0.92 % ID/g
same,Drug uptake,[26],1.28 % ID/g
same,Drug uptake,[27],1.93 % ID/g
same,Drug uptake,[28],4.65 %ID
same,Drug uptake,[29],0.36 % ID/g
same,Drug uptake,[30],2.19 % ID/g
same,Drug uptake,[31],11 % ID/g
same,Drug uptake,[32],2.02 % ID/g
same,logP at 2 min,[1],2
same,Ratio,[2],29.4
same,Drug uptake,[33],4.11 % ID/g
same,Drug uptake,[34],2.31 %ID
same,Drug uptake,[35],6.68 % ID/g
same,Drug uptake,[36],7.13 % ID/g
same,Drug uptake,[37],6.8 % ID/g
same,Drug uptake,[38],5.19 % ID/g
same,Drug uptake,[39],4.96 % ID/g
same,Drug uptake,[40],11.2 % ID/g
same,Drug uptake,[41],3.65 % ID/g
same,Drug uptake,[42],19.9 % ID/g
Nc1ccc(/N=N/c2nc3ccc([125I])cc3s2)cc1,Ratio,[2],0.3
CNc1ccc(/N=N/c2nc3ccc([125I])cc3s2)cc1,Ratio,[2],0.33

# — ChEMBL document CHEMBL2384977, “Synthesis and biological evaluation of novel styryl benzimidazole derivatives as probes for imaging of neurofibrillary tangles in Alzheimer's disease” (Bioorg Med Chem, 2013)
